# From PubChem
# Diaphorase act: diaphorase activation or chemical reduction counter-screen | Diaphorase/resazurin coupled assay, resorufin fluorescence, 16 min; hits give high values; 1 = vehicle wells, 0 = NADH-free wells | activation factor at 20 µM | hit rate 0.005% among 190,000 | AID 1229;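 active means diaphorase activity raised at least twofold by the compound at 20 µM; inactive means activation factor below 2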
#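 Material: purified diaphorase enzyme from Clostridium kluyveri / Medium: HEPES pH 7.4 buffer with MgCl2 and Tween 20 / Schedule: enzyme reaction of 16 min at room temperature / Measured by: resorufin fluorescence, excitation 544 nm, emission 590 nm / Evaluation: rise in resorufin formation, marking diaphorase activation or chemical reduction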
# Diaphorase inh: diaphorase inhibition or chemical oxidation counter-screen; diaphorase resazurin-to-resorufin fluorescence, NADH, 16 min; bacterial (C. kluyveri) enzyme, not human; inhibition, % at 20 µM; hit rate 0.69% among 190,000;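 active means primary screen inhibition at 20 µM above a set limit, cut at about 50% in these data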;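 further: plate controls were DMSO with full reaction for no effect and wells lacking NADH for full effect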
#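 Assay system: diaphorase enzyme from Clostridium kluyveri. Quantity: enzyme working solution with 0.14 U/mL diaphorase. Schedule: reaction incubation of 16 min at room temperature. Technique: resorufin fluorescence, excitation 544 nm, emission 590 nm. Controls: No-NADH positive control and DMSO neutral control.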
# ROMK primary: modulators of human ROMK potassium channel; hit rate 2% among 130,000; AID 1918; B-score at 10 µM; P48048; Tet-inducible ROMK, thallium flux fluorescence; actives lie on both sides;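 active means signal ratio slope over the read window, or its plate-corrected B-score, at least 3 SD from the plate mean, either direction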;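 further: B-score of the F/F0 ratio slope over 7 to 12 s after thallium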
# Target sequence (P48048 whole entry, looked up): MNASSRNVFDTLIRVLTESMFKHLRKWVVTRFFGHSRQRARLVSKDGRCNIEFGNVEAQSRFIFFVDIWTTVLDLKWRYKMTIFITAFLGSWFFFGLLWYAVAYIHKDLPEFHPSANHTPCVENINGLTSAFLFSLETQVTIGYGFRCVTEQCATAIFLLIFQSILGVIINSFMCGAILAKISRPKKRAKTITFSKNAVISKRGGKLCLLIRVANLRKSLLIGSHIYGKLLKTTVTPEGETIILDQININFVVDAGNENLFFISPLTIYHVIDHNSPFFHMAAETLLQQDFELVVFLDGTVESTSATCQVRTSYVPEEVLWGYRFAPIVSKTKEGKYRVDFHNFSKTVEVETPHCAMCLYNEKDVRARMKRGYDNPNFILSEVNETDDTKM
# KCC2 mod: modulators of human KCC2 chloride dependent transport | Q9H2X9 | KCC2 cells, thallium flux FluoZin-2 fluorescence | B-score of Tl+ flux slope (higher = more flux/activation; lower = inhibition) at 10 µM | hit rate 2.2% among 190,000 | AID 1456;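 active means thallium flux slope and its plate-corrected score both differing from the plate sample mean at a set confidence after two filtering rounds, in either direction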;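 further: slope of fluorescence scaled to starting intensity during 10 to 20 s after thallium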
# WT yeast gro inh: growth inhibition of WT yeast, mitochondrial fusion screen. mitochondrial fusion phenotypic screen, WT strain. hit rate 2.1% among 190,000. inhibition, % at 10 µM; in the data active means inhibition above about 58%; tested in S. cerevisiae
# Lmaj promast: Leishmania major promastigote growth inhibition. Leishmania major promastigotes, resazurin fluorescence viability. inhibition, % at 10 µM. hit rate 9% among 200,000. AID 1063; in the data active means inhibition above about 50%;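 further: promastigotes grown with compound for 44 hours at 28 °C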
# * = called active by the depositor; x = not tested or not shown. Rows were chosen to be rich in hits. Some 12% of all compounds tested hit in one or more screens of this group.
SMILES,Diaphorase act,Diaphorase inh,ROMK primary,KCC2 mod,WT yeast gro inh,Lmaj promast
CC1CN(c2nc(-c3ccc(Br)cc3)nnc2-c2ccccc2)CC(C)N1 (stereo not drawn),0.9,6.3,x,0.303,37.7,90.0*
CCSc1nnc(COc2ccccc2)n1CC,x,x,x,-0.221,x,x
Cc1ccc(C(NC(=O)c2ccccc2)C(Cl)(Cl)Cl)cc1 (stereo not drawn),1,0.7,0.261,1.7,14.1,22.7
CCOC(=O)/C(N=Nc1ccc(F)cc1)=C(/O)c1ccc([N+](=O)[O-])cc1,1,4.2,x,0.603,-2.0,-5.0
O=C(CO)N/N=C/c1c2ccccc2cc2ccccc12,0.9,6.4,x,-1.96,7.6,6.7
CC(=O)c1cccc(CN2CCN(CC=C(C)C)C(CCO)C2)c1 (stereo not drawn),x,x,x,1.25,x,x
C=CCn1c(N)c(C(=O)Nc2cccc(C)c2)c2nc3ccccc3nc21,0.7,33.3,x,x,-10.3,11.2
Cc1cc(C)cc(N(CC(=O)NCC2CCCO2)C(=O)CCC(=O)Nc2cc(C)on2)c1 (stereo not drawn),0.9,7.8,0.0703,x,99.0*,-3.5
CCOC(=O)c1sc(NC(=O)C(CC)Sc2nnc3c4ccccc4n(C(C)C)c3n2)nc1C (stereo not drawn),0.7,27.7,x,-0.858,9.5,72.1*
CCOc1ccc(N2C(=O)CC(N3CCN(c4ccc(C(=O)c5ccncc5)cc4)CC3)C2=O)cc1 (stereo not drawn),x,x,x,0.813,x,76.5*
CCCC(CCC)C(=O)Nc1ccc2c(c1)N(C(=O)CCN1CCN(C)CC1)c1ccccc1CC2,1,2.7,-1.2,-2.46,7.2,-1.3
CCN(CC)S(=O)(=O)c1ccc(N2CCCC2)c(NS(=O)(=O)c2ccc(F)cc2)c1,0.8,20.0,-2.26,0.423,0.3,60.2*
Cc1cc2nc(-c3ccc(SCc4ccc(C#N)cc4)nc3)[nH]c2cc1C,0.9,13.5,0.555,0.761,-19.5,61.8*
CC(C)C[C@H](NC(=O)c1nc[nH]c1C(=O)NC1CCN(C(=O)OC(C)(C)C)CC1)C(=O)OCc1ccccc1,0.7,29.7,x,-0.294,45.5,51.1*
NC(N)=Nc1nc(-c2ccccc2)c2ccccc2n1,1,0.9,-1.38,0.649,-8.0,98.2*
O=C(NC(=S)Nc1ccccn1)c1ccco1,0.9,12.2,x,10.4*,24.6,-0.3
COc1ccc(NCc2ccc([N+](=O)[O-])s2)c(OC)c1,0.7,25.9,-0.468,0.0441,-1.4,98.0*
Nc1nc(SCC(=O)NCCc2ccccc2)[nH]c(=O)c1-c1ccccc1,1,0.2,0.0673,0.438,-8.1,-4.4
O=C(NC(Cc1ccccc1)C(=O)O)/C(=C/c1ccco1)NC(=O)c1cccc(Br)c1 (stereo not drawn),1,0.0,1.26,0.922,-4.8,15.4
O=C1C(=O)N(CCN2CCOCC2)C(c2cccnc2)/C1=C(/O)c1ccc(Cl)cc1 (stereo not drawn),1.1,-12.4,0.0957,2.14,-1.2,-6.2
CCC(=O)NC(c1ccc(C)cc1)c1cc([N+](=O)[O-])c2cccnc2c1O (stereo not drawn),0.7,29.2,1,0.529,0.3,-7.7
Cn1c(=O)c(C(=O)COC(=O)c2cc(-c3ccco3)nc3ccccc23)c(N)n(Cc2ccccc2)c1=O,0.9,14.7,1.77,-0.61,6.2,98.7*
CCc1cc(C(=O)Cc2nc3ccccc3s2)c(O)cc1OCC(=O)O,x,x,x,-0.577,x,x
COc1ccc(CCC(=O)Nc2ccccc2C(F)(F)F)cc1,0.9,10.4,0.284,-0.139,1.4,-2.5
NC(=O)c1ccc(NCCCN2CCOCC2)c([N+](=O)[O-])c1,1,-1.3,0.0659,0.913,2.1,-5.2
SMILES,Diaphorase act,Diaphorase inh,ROMK primary,KCC2 mod,WT yeast gro inh,Lmaj promast
N#CC(C#N)=c1ccc2c(c1)N1C3=C(CCCC3)CC3CCCCC31N=2 (stereo not drawn),0.2,75.7*,-1.88,-1.86,72.5*,99.3*
Cn1ccnc1Sc1cc(NCCCO)c([N+](=O)[O-])c2nonc12,0.7,30.4,1.22,-0.408,4.0,-1.8
COc1cccc(/C=N/NC(=O)CN2CC(c3ccccc3)CC2=O)c1O (stereo not drawn),0.9,7.1,-0.0549,-0.519,-2.7,0.1
Cc1nn(C)cc1C1Nc2ccccc2C(=O)N1O (stereo not drawn),1,1.4,x,-0.093,-20.0,-1.9
CCCCN(CC)S(=O)(=O)c1ccc2c(c1)n(C)c(=O)c(=O)n2C,x,x,-0.478,0.726,x,x
O=C(COc1ccc(Cl)cc1)NCc1ccncc1,1,4.0,x,1.64,-19.0,-7.1
COc1ccc(C2C(C#N)=C(N)Oc3cc4c(cc32)OCO4)cc1 (stereo not drawn),0.8,20.1,x,-0.0404,1.0,96.0*
CC(=O)c1ccccc1OCCCN1CCCCC1,1,-4.6,x,x,6.9,89.5*
COC(=O)CN1C(=S)N(c2ccc(Cl)cc2)C(=O)C1CC(=O)Nc1ccc(Cl)cc1 (stereo not drawn),0.8,23.5,2.68,-0.0972,20.6,-1.9
COc1cc(CNCc2ccccn2)ccc1OCc1ccc(Cl)cc1Cl,1.2,-20.3,x,1.84,62.8,99.2*
Cc1cc(C)cc(NC(=O)c2ccc([N+](=O)[O-])o2)c1,1,1.9,-1.17,-0.0382,77.6*,100.2*
CCOCC(=O)Nc1cc(C(=O)Nc2ccc(F)cc2)ccc1Cl,0.9,14.3,x,x,-9.1,-7.6
O=C(NC(=S)Nc1ccc2oc(-c3cccnc3)nc2c1)c1cccc(Cl)c1,0.9,9.1,x,2.04,-12.2,-3.0
C=CCSc1nnc(-c2ccccc2NC(=O)CC)c(=O)[nH]1,0.8,21.6,x,0.756,14.1,-6.4
O=S1(=O)N=C(N(CCO)/N=C/C=C/c2ccccc2)c2ccccc21,1,4.9,-0.461,0.48,-13.6,53.1*
N#Cc1ccsc1NC(=O)COC(=O)c1ccc(NC(N)=O)cc1,0.9,13.6,-0.877,0.924,3.1,-1.5
CC(=O)Oc1c(/C=C(\C#N)C(N)=O)[nH]c2ccccc12,0.9,13.6,x,x,32.8,95.8*
C/C(CC(=O)NCc1ccco1)=N\NC(=O)COc1ccc(C)cc1,0.9,11.2,-0.412,0.689,1.4,37.1
COc1ccccc1C(=O)N/C(=C\c1ccc(Br)cc1)C(=O)NCC(=O)O,0.9,5.3,0.679,0.0228,-8.7,56.8*
COc1ccc(CN(CCC(c2ccccc2)c2ccc(OC(C)C)cc2)C(=O)CCl)cc1OC (stereo not drawn),0.8,17.9,0.149,-0.0644,34.3,100.0*
COc1ccc(-n2c(=S)[nH]c3ccccc32)cc1,0.8,16.0,0.358,22.5*,-3.4,52.8*
O=C(CN1CCc2ccccc2C1)Nc1ccccc1N1CCCCCC1,0.8,20.5,x,-0.399,61.4*,30.6
CC(C)N(C(=S)Nc1cccc(C(F)(F)F)c1)C(C)c1ccccn1 (stereo not drawn),1.1,-6.9,-1.52,-0.389,74.0*,14.5
N#CC1=C(N)NC(SCC(=O)Nc2ccccc2)=C(C#N)C12CCCCC2,0.8,17.7,x,x,-18.6,76.7*
CC(C)NC(=O)C1CCN(C2CCN(Cc3ccc4cccc(F)c4n3)CC2)CC1,0.9,5.7,-0.178,0.656,8.8,73.4*
Cc1cccc(C)c1N(CC(=O)Nc1cc(Cl)ccc1Oc1ccccc1)S(C)(=O)=O,0.7,31.0,x,-1.13,25.1,10.2
